This is an account of results in paper PMC6005736 (Leukemia & lymphoma, 2017).

“Also recorded” adds a separate entry of the source.

The target of test [1] is Runt domain - CBFβ interaction (Homo sapiens, UniProt Q01196). Kind of test: FRET assay of Cerulean-Runt domain and Venus-CBFβ binding. The method in brief: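 Purified Cerulean-Runt domain and Venus-CBFβ fusion proteins were used in a competition FRET format. Test compounds displace CBFβ binding to the Runt domain. Initial screening of compounds was at 200 µM.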
The subject of test [2] is CBFβ-Runx. To be noted: ref [44]; cited from earlier work.
In test [3] the test system is 8946 T-ALL cell line. The test is described as follows: MTT cell viability assay, 8946. Particulars: 48 hours. In kind it is cell-based, murine. An outline of the steps:
(§1)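 Leukemia cell lines were treated with test compound, with DMSO vehicle and staurosporine positive-control arms, and viability was read by MTT. Mean of triplicates ± SD, two independent experiments. One-way ANOVA excluding staurosporine, then Dunnett's test against DMSO-treated cells (P ≤ 0.05).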
A general note: Tetrazolium assays rely on reduction of a dye to a coloured formazan, in cell work by metabolically active cells.

Test [4] concerns normal mouse bone marrow cells. The test is described as follows: CFU-C assay, normal mouse bone marrow cells. In kind it is cell-based. To be noted: methylcellulose, colonies counted 7 days after plating.
The subject of test [5] is Kasumi-1 cells. Kind of test: MTT cell viability assay, Kasumi-1. In kind it is cell-based, human. To be noted: 48 hours in culture. The method in brief: as §1
The subject of test [6] is hematopoietic stem and progenitor cell (HSPC) formation in zebrafish embryos. Kind of test: HSPC formation in zebrafish embryos. In kind it is in vivo.
Test [7] has as its system 720 T-ALL cells. Kind of test: qPCR gene expression in 720 T-ALL cells. To be noted: 720 T-ALL cells treated for 16 hours. In kind it is cell-based, mouse. The method in brief:
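720 T-ALL cells were exposed to test compound for 16 h and transcript levels quantified by qPCR relative to DMSO-treated cells. Triplicate means ± SD, two experiments. One-way ANOVA with Dunnett's comparison against DMSO.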

Test [8] concerns normal bone marrow mononuclear cells (BM-MNCs). Kind of test: CFU-C assay, normal human bone marrow mononuclear cells. In kind it is cell-based. To be noted: methylcellulose, colonies counted 14 days after plating.
Test [9] has as its system Kasumi-1 cells. Kind of test: DAPI flow cytometry of dead/live Kasumi-1 cells. Particulars: 48 hours in culture. In kind it is cell-based, human. In general terms: A flow cytometer gives signals particle by particle.
The test system of test [10] is t(8;21) positive human AML samples. The test is described as follows: CFU-C assay, primary human t. In kind it is cell-based. To be noted: five samples, methylcellulose, colonies counted 14 days after plating. The method in brief: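 Primary AML specimens (pheresis or bone marrow mononuclear cells) were plated in methylcellulose with various test compound concentrations. Colonies were scored 14 days after plating. Triplicate cultures per concentration, two experiments. Significance versus DMSO by one-way ANOVA with Dunnett's multiple-comparison test.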

Test [11] has as its system Jurkat. The test is described as follows: MTT cell viability assay, Jurkat. Particulars: 48 hours. In kind it is cell-based, human. The method in brief:
as §1

The subject of test [12] is 720 T-ALL cell line. Kind of test: MTT cell viability assay, 720 T-ALL. Particulars: 48 hours. In kind it is cell-based, mouse. The method in brief:
as §1

The test system of test [13] is Cerulean-Runt domain. The test is described as follows: Saturation transfer difference. In kind it is binding. To be noted: STD NMR.
Test [14] concerns AML1-ETO9a + NRas^G12D AML cells. Kind of test: CFU-C assay, murine AML1-ETO9a + NRasG12D AML cells. To be noted: methylcellulose, colonies counted 7 days after plating. In kind it is cell-based, mouse. The method in brief: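 Leukemic cells came from a secondary recipient of spleen cells. The primary recipient had received fetal liver cells transduced with AML1-ETO9a and NRasG12D retroviruses. 20,000 cells were plated in methylcellulose with various test compound concentrations (DMSO final 0.2%). Colonies were counted at day 7. Triplicates per concentration, two experiments, SD. One-way ANOVA with Dunnett's test versus DMSO.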

Runt domain - CBFβ interaction, sequence (Q01196 50-178 limits assumed): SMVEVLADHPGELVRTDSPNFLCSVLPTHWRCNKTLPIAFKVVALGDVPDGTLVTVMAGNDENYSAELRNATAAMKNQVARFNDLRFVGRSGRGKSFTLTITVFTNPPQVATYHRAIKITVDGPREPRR

As to `Sc1nnc(-c2ccccc2)s1` [4b, 5-phenyl-1,3,4-thiadiazole-2(3H)-thione], the 50% inhibitory concentration (IC50) (in general, the concentration at which inhibition is half-maximal) in test [1] was found to be 11 ± 1.3 µM.
For the compound `CSc1nnc(-c2ccccc2F)s1` [6a, 2-(2-fluorophenyl)-5-(methylthio)-1,3,4-thiadiazole], the “activity in the FRET assay” value in test [1] (Cerulean-Runt domain and Venus-CBFβ at 100 nM) is “complete loss of activity”.
For `O=C1CN=C(c2ccc[nH]2)c2cc(Cl)ccc2N1` [Ro5-3335], in test [2], the “inhibitor of CBFβ-Runx” value is given as “inhibitor of CBFβ-Runx”.
As to `S=c1[nH]nc(-c2ccc(-c3cccc(Cl)c3)o2)s1` [AI-8–45], the “growth of 8946 T-ALL cells (MTT)” value in [3] is “significantly reduced the growth; also recorded: inhibit proliferation”. In test [4], the “colony formation by normal mouse bone marrow cells” value is recorded as “Neither AI-8–45 nor AI-9–54 had any effect”. Moreover, the “growth of Kasumi-1 cells (MTT)” value in [5] was “significantly reduced the growth; also recorded: inhibit proliferation”. Besides, the “Flk1:dsRed+Myb:Gfp+ HSPCs in the VDA at 36 hpf” value in test [6] (Tg(kdrl:dsred;cmyb:egfp) embryos, 2.5 µM, 12 to 36 hpf, flow cytometry) is listed as “decreased”. Besides, in [6] (Tg(−6.0itga2b:egfp) embryos, treated 18 to 48 hpf, compared to AI-7–54 treated controls), the “number of CD41:Gfp+ HSPCs in the CHT at 48 hpf” value was “decreased”. Also, the “expression of Deptor, Cdkn1a, Dhcr24, Cebpa, Csf1r (qPCR)” value in test [7] is given as “affected”. The “colony numbers of normal bone marrow mononuclear cells” value in [8] was “but not that of normal bone marrow mononuclear cells”. Moreover, the “percentage of DAPI-positive dead cells” value in test [9] is “statistically significant and dose-dependent increase”. Besides, in [10], the “colony numbers of t(8;21) positive human AML samples” value is “significantly reduced the colony numbers”. Moreover, in test [11], the “growth of Jurkat cells (MTT)” value is “significantly reduced the growth; also recorded: inhibit proliferation”. In test [12], the “growth of 720 T-ALL cells (MTT)” value is “significantly reduced the growth; also recorded: inhibit proliferation”. Further, the “saturation transfer effect / binding to Runt domain” value in test [13] is reported as “in close contact with the protein”. The “colony formation of AML1-ETO9a + NRasG12D AML cells” value in [14] is recorded as “significantly reduced colony formation”.
